Screening data as filed in PubChem.
In the library only some 3.5% were active in any assay of this set; here they are far more common.
PGC1a acetyl inh – PGC1a acetylation modulation, inhibitor mode | inhibition, % at 15.6 µM | 0.17% of 350,000 active | U2OS PGC1a acetylation, AlphaScreen anti-acetyl-lysine; with virally co-expressed GCN5 acetyltransferase | AID 651687;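 active = every replicate shows inhibition of at least 40%; inconclusive = mean inhibition at least 40% but some replicate below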;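 note: 0% = neutral control wells and 100% = positive control wells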
FGF22 binding – binders of recombinant human FGF22 by thermal shift. SYPRO orange fluorescence; percent of sucrose octasulfate shift, DMSO zero. 1.5% of 340,000 active. activity (Tm shift, normalised), % at 9.99 µM. Q9HCT0;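 active = mean Tm shift, scaled 0 neutral to 100 positive control, at about 1.3% or above, every replicate too, limit read from the data; inconclusive = no clear call, values can overlap the other calls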
rRNA inh HTS – inhibits bacterial ribosomal RNA function over humanized ribosomes | 1.6% of 350,000 active | E. coli WT GFP vs humanized-ribosome RFP mutants, fluorescence, 24 h; stronger effect = lower value; DMSO median 0, no signal -100 | GFP signal change (wild-type ribosome), % (concentration not given with the values);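 active = significant combined selectivity score with lowered wild-type GFP, culture density cut under 30%, mutant RFP and density less affected; inactive = any of these conditions unmet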
Env fusion inh – HIV envelope-mediated fusion inhibition | HeLa-JRFL Env/CEM21 cell fusion, luciferase | inhibition, % at 12.3 µM | 1.1% of 360,000 active | AID 651610;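 active = mean replicate inhibition score of at least 50 and every replicate individually at or above 50; inconclusive = only one of the two criteria met; inactive = mean below 50 and not all replicates reaching 50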;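 note: 0% = plate neutral controls and 100% = maraviroc near 300 nM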
Cneo AK release – Cryptococcus neoformans lysis via adenylate kinase release | C. neoformans lysis, adenylate kinase release luminescence, 4 h; normalised: neutral wells 0, clomiphene wells 100 | lysis activity, % at 15 µM | 0.2% of 360,000 active | AID 651654;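 active = mean lysis activity across replicates of at least 80%, whatever share of replicates individually reach that level; inactive = mean lysis activity below 80%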
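Assay system: Cryptococcus neoformans yeast cells / Dosing: single-point compound dose / Timing: 4 h at 37 °C static, read 1 h later / Measured by: luminescence of released adenylate kinase using an AK detection reagent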
ERAP1 inh – ERAP1 (human) enzyme inhibition | Q9NZ08 | recombinant ERAP1, Leu-AMC fluorescence, 60 min | inhibition, % at 10.7 µM | 0.15% of 340,000 active;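 active = mean replicate inhibition of at least 30%, or all replicates individually reaching that 30% level; inactive = mean below 30% and not every replicate reaching it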;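 note: 0% = neutral control wells and 100% = L-leucinethiol positive control wells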
AID977621 – wild-type E. coli growth inhibition versus H69 humanized strain – H69 mutant RFP, wild-type GFP, cherry-pick, dose response. shares compounds with rRNA inh HTS. fluorescence, 24 h. activity change, negative = inhibition at 50 µM. 1,900 tested, under 10 active;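 active = Wild-type ribosome reporter drop at least double the humanized mutant ribosome reporter drop, growth loss under a set limit; inconclusive = no clear call, values can overlap the other calls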;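 note: wild-type GFP and H69 mutant RFP strains grown together 50/50 in each well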
AID977628 – E. coli growth inhibition, wild-type GFP versus h24 humanized RFP strain, dose response, h24 mutant RFP vs wild-type GFP, cherry-pick; E. coli WT GFP strain growth, fluorescence, 24 h; 1,900 tested, under 10 active; shares compounds with rRNA inh HTS; activity change, negative = inhibition at 50 µM;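 active = compound lowering the normal-ribosome reporter at least twice as much as the humanized-ribosome reporter, growth loss under a set limit; inconclusive = no clear call, values can overlap the other calls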;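 note: wild-type GFP and h24 humanized RFP strains co-cultured 1 to 1 per well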
* = called active by the depositor; ? = inconclusive; nt = not tested or not shown.

SMILES | PGC1a acetyl inh | FGF22 binding | rRNA inh HTS | Env fusion inh | Cneo AK release | ERAP1 inh | AID977628 | others
CCN1CCN(C(=O)/C=C/c2ccccc2[N+](=O)[O-])CC1 | nt | -0.2 | 0.8 | 4.6 | nt | 2.2 | nt
Cc1ccc(NC(=O)C2CCCN(c3ncnc4c3nc3n4CCCCC3)C2)cc1Cl (stereo unspecified) | -12.4 | -0.3 | -18.3* | 10.0 | 0.5 | 1.4 | ? | AID977621=-0.089
COCC(=O)Nc1ccc2c(c1)C(=O)N(C)C[C@@H](OC)[C@H](C)CN(CC1CCCCC1)[C@H](C)CO2 | -7.7 | 0.2 | -5.3 | nt | -0.3 | -1.7 | nt
COc1cccc(-c2ccc([C@@H]3[C@@H](CO)N4CCCCN(S(=O)(=O)c5cccs5)C[C@@H]34)cc2)c1 | -18.9 | 0.3 | 3.1 | nt | -4.0 | -1.0 | nt
COC(=O)c1ccc(CCc2cc(O)c(Br)cc2O)cc1 | nt | -0.9 | -18.6* | -68.7 | nt | 4.3 | -3.46 | AID977621=-9.47
CCn1cc([N+](=O)[O-])c(C(=O)NCc2ccc(Cl)cc2)n1 | nt | 0.2 | 2.4 | -0.3 | nt | -1.9 | nt
CCOC(=O)c1cccc(OS(=O)(=O)Cc2ccccc2)c1 | 5.5 | 0.1 | -25.5* | -5.6 | -0.6 | 1.4 | nt | AID977621=-9.12
COc1cc(-c2ccc(N3C(c4ccsc4)=Cc4ccc(F)cc4C3c3c[nH]c4ccc(C#N)cc34)cc2)cc(OC)c1OC (stereo unspecified) | nt | 0.0 | -25.4* | -9.6 | nt | -2.4 | -2.06 | AID977621=-5.62
O=C(COc1cccc(C(F)(F)F)c1)Nc1ccccc1N1CCCCC1 | nt | -0.3 | -0.6 | 6.8 | 0.2 | 3.8 | nt
COC(=O)c1sccc1NC(=O)Cn1nnc(-c2ccccc2C)n1 | -1.1 | 0.7 | -29.9* | 16.2 | nt | 4.3 | nt | AID977621=-11.7
